Data: BindingDB's records for doi:10.1016/j.bmcl.2007.12.018 (Novartis Institute For Biomedical Research, 2008)

Molecular target: RAC-alpha serine/threonine-protein kinase (Homo sapiens, UniProt P31749)
Experiment: Inhibition of phosphorylation of T308-PKB in human U87MG cells by ELISA
Outline: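 Cell capture ELISA for phospho-T308 PKB in U87MG cells; IC50 determined.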

Sequence of RAC-alpha serine/threonine-protein kinase (P31749 whole entry): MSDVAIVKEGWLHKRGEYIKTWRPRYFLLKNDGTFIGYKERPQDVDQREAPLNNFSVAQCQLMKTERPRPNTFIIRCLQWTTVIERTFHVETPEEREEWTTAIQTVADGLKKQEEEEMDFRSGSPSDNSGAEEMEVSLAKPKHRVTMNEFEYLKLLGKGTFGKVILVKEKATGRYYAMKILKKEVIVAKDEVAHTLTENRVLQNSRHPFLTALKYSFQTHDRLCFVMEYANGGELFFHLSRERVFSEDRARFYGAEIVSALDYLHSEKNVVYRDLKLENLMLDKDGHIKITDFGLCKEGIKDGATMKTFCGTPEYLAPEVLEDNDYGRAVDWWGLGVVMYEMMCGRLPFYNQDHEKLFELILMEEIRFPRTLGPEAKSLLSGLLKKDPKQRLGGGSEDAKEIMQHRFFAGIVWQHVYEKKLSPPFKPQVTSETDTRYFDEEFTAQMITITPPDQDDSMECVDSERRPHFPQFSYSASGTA

Q: Which IC50 does the source give for `Cc1nc2cnc3ccc(C#Cc4cccnc4)cc3c2n1-c1ccc(C(C)C#N)cc1` (centres undefined) here?
A: 45 nM

Q: How did the IC50 turn out when `Cn1c(=O)n(-c2ccc(C(C)(C)C#N)cc2)c2c3cc(C#Cc4cccnc4)ccc3ncc21` was run?
A: 33 nM

Q: For `Cc1nc2cnc3ccc(C#Cc4cccnc4)cc3c2n1-c1ccc(CC#N)cc1`, which IC50 is on record?
A: 77 nM

Q: For `CCc1nc2cnc3ccc(C#Cc4cccnc4)cc3c2n1-c1ccc(CC#N)cc1`, which IC50 is on record?
A: 138 nM
